# Experimental data taken from PMC5437736 (Molecular Therapy. Methods & Clinical Development, 2017).
# Non-standard residues stand in square brackets, D forms with d. No end group written: not given here. Dmt = Cc1cc(O)cc(C)c1C[C@H](N)C(=O)O; Orn = NCCC[C@H](N)C(=O)O
# What was measured:
# [1] = Solubility in MilliQ water; assay type: physicochemical; conditions: compared with unlabelled peptide
# HeLa 705 cells [2] = assay: Subcellular uptake by spectrofluorometry after isolation of mitochondria; assay type: cell-based, human; conditions: 5 μM, 24 hr; for compartment of main accumulation: membranes, cytosol, mitochondria fractions
# Method in brief: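 HeLa 705 cells grown in flasks for 24 hr, treated 24 hr with fluorescein-labelled peptide, then scraped at about 90% confluence. Reagent-based kit with differential centrifugation (700 × g 10 min, then 12,000 × g 15 min, 4°C) gave membrane, cytosol and mitochondrial fractions. Fluorescein read at […] and normalised to untreated cells. Mean ± SD of three experiments; one-way ANOVA.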
# HeLa 705 cells [3] = assay: WST-1 cell proliferation/viability assay; assay type: cell-based, human; conditions: 20% DMSO in complete growth medium, 24 hr, positive control
# Method in brief: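 Cells seeded at 7 × 10³ per well 24 hr ahead, then exposed 24 hr to peptide at several concentrations in complete medium. WST-1 added at 1:10 final dilution after 20 hr and incubated 4 hr. Plate shaken 1 min; formazan read at 450 nm against 650 nm reference. Controls: 20% DMSO (v/v) for 24 hr and H2O2 at two levels. Mean of at least three experiments with SD.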
# [4] = tested on: mitochondrial membrane potential in HeLa 705 cells; assay: Mitochondrial membrane potential; assay type: cell-based, human; conditions: 5 μM peptide 24 hr, TMRE fluorescence, n = 3; for mitochondrial membrane potential (Δψm) with H2O2 (oxidative stress): H2O2 200 μM for 2 hr
# Method in brief: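 HeLa 705 cells seeded 24 hr ahead and treated 24 hr with peptide. In the stress arm, a 2 hr H2O2 exposure preceded the 24 hr incubation at 37°C, 5% CO2. TMRE added at 400 nM final for 30 min in the dark, then PBS wash and 0.2% BSA in PBS. Read at ex 549/em 575 nm, as percent of untreated cells or untreated + H2O2. FCCP and H2O2 served as controls. Mean ± SD of three experiments; one-way ANOVA.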
# [5] = read-out: EC50 of the hydroxyl radical scavenging reaction; cited from earlier work
# different cell lines = conditions: high concentration (100 μM); cited from earlier work
# cells = conditions: 1-hr treatment with 1 mM of GSH; cited from earlier work
# [6] = tested on: mitochondrial superoxide in HeLa 705 cells; assay: Superoxide anion scavenging assay; assay type: cell-based, human; conditions: 5 μM, 24 hr, MitoSOX fluorescence, mean of three experiments
# Method in brief: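 HeLa 705 cells seeded at 7 × 10³ per well, recovered 24 hr, then exposed to peptide for 24 hr. MitoSOX Red working solution in HBSS/Ca/Mg added for 10 min at 37°C, 5% CO2, in the dark. Cells washed with 0.2% BSA in PBS and read at ex 510/em 580 nm. Signal normalised to antimycin A-treated cells or to a reference peptide. Mean ± SD of three experiments.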
# HeLa 705 cells [7] = assay: Fluorescence microscopy, cellular uptake and localization; assay type: cell-based, human; conditions: carboxyfluorescein-labelled peptide 5 μM, 4 hr, 200 nM TMRE
# Method in brief: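 HeLa 705 cells given carboxyfluorescein-labelled peptides for 4 hr; untreated cells got fresh medium in parallel. Mitochondria stained with 200 nM TMRE (20 min at 37°C per methods; added 30 min pre-imaging per legend) and nuclei with Hoechst 33342 (10 min). Inverted fluorescence microscope with 10×/40× dry and 63× oil objectives, held at 36 ± 1°C. Excitation/emission: Hoechst 346/497 nm, FAM 494/519 nm, TMRE 535/575 nm.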
# Dynamic light scattering = assay type: physicochemical; conditions: MilliQ H2O or cell culture media, 5 μM
# Method in brief: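 Test compound dissolved either in DMEM with 10% FBS or in MilliQ water adjusted to pH 7.4. Dynamic light scattering gave hydrodynamic mean diameter and zeta potential. Data plotted as size distribution by intensity.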
compound,measurement,setting,value
FAM-D-Arg-Dmt-Orn-Phe-NH2 [FAM-mtCPP1],effect of the carboxyfluorescein moiety on solubility,[1],did not decrease the solubility
same,increase in cytosol fraction between FAM-UPF25 and FAM-mtCPP1,"HeLa 705 cells [2]; carboxyfluorescein F.I., direction not given",2 fold
FAM-Tyr(Me)-Glu-Cys-Gly-NH2 [FAM-UPF25],effect of the carboxyfluorescein moiety on solubility,[1],slightly decreased
same,compartment of main accumulation,HeLa 705 cells [2],mainly accumulates in membranes
FAM-D-Arg-Dmt-Orn-Phe-Tyr(Me)-Glu-Cys-Gly-NH2 [FAM-mtgCPP],effect of the carboxyfluorescein moiety on solubility,[1],did not decrease the solubility
same,presence in membranes fraction,HeLa 705 cells [2]; carboxyfluorescein F.I.,same extent as FAM-mtCPP1
same,compartment of main accumulation,HeLa 705 cells [2],mainly accumulated in the mitochondria
C[S+](C)[O-] [DMSO],cell viability,HeLa 705 cells [3],approximately 20%
Y(Me)ECG-NH2 (N-terminus assumed; SMILES COc1ccc(C[C@H](N)C(=O)N[C@@H](CCC(=O)O)C(=O)N[C@@H](CS)C(=O)NCC(N)=O)cc1) [UPF25],mitochondrial membrane potential (Δψm) without H2O2,[4],decreased
same,mitochondrial membrane potential (Δψm) with H2O2 (oxidative stress),[4],partially rescue
same,EC50,[5],~30 nM
same,effect on viability of different cell lines,different cell lines,did not affect the viability
glutathione [GSH],uptake of GSH in cells,cells,≈ 1.5 μM
[dR][Dmt][Orn]FY(Me)ECG-NH2 (N-terminus assumed; SMILES COc1ccc(C[C@H](NC(=O)[C@H](Cc2ccccc2)NC(=O)[C@H](CCCN)NC(=O)[C@H](Cc2c(C)cc(O)cc2C)NC(=O)[C@H](N)CCCNC(=N)N)C(=O)N[C@@H](CCC(=O)O)C(=O)N[C@@H](CS)C(=O)NCC(N)=O)cc1) [mtgCPP],improvement of superoxide anion scavenging ability compared with UPF25,[6],3 fold
same,improvement of superoxide anion scavenging ability compared with mtCPP1,[6],2 fold
same,mitochondrial membrane potential (Δψm) with H2O2 (oxidative stress),[4],close to the healthy situation
same,mitochondrial localization (merge with TMRE),HeLa 705 cells [7],partially targets the mitochondria
same,aggregation (from DLS size),Dynamic light scattering,forming aggregates
